miR-122 sensor: miR-122 inhibition in Huh7 cells; Huh7 miR-122 Renilla luciferase sensor, 48 h; neutral wells = 0, positive control = 100; activation (reporter increase), % at 12.5 µM; actives 0.3% (n = 340,000);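 active = mean replicate activation score at least 90 and every replicate individually at or above 90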;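 note: higher luciferase means less miR-122 activity so hits act as miR-122 inhibitors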
CFTR F508del cor: correctors of CFTR F508del function in bronchial epithelial cells | CFBE cells, YFP halide quenching; stimulated with forskolin plus potentiator P3; % fluorescence drop versus neutral controls | actives 0.36% (n = 350,000) | activity (quench increase), % at 7.58 µM | AID 720511;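 active = mean added fluorescence quench of at least 8% versus neutral control, with both replicates also reaching 8%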;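 note: cells transiently co-express mutant CFTR-F508del with the halide-sensitive YFP; corrector assay measuring rescue of mutant channel to the surface after 24 h compound exposure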
Ecoli rRNA inh: inhibitors of bacterial rRNA selective over humanized ribosomes; E. coli WT GFP vs humanized-ribosome RFP mutants, fluorescence, 24 h; stronger effect = lower value; DMSO median 0, no signal -100; actives 1.6% (n = 350,000); GFP signal change (wild-type ribosome), % (no concentration beside the values);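 active = significant combined selectivity score with lowered wild-type GFP, culture density cut under 30%, mutant RFP and density less affected; inactive = any of these conditions unmet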
INS-1E GSIS act: primary screen for activators of insulin secretion dependent on glucose, INS-1E cells, GLuc reporter luminescence; INS-1E GLuc reporter insulin secretion, 2-3 h; activation, % at 16.6 µM; actives 0.61% (n = 370,000); AID 743287;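 active = lowest replicate activation of at least 40%, so every replicate reaches that level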;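 note: 0% = median of neutral control wells and 100% = median of IBMX positive control wells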
Cneo AK release: Cryptococcus neoformans lysis via adenylate kinase release. C. neoformans lysis, adenylate kinase release luminescence, 4 h; normalised: neutral wells 0, clomiphene wells 100. lysis activity, % at 15 µM. actives 0.2% (n = 360,000). AID 651654;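 active = mean lysis activity across replicates of at least 80%, whatever share of replicates individually reach that level; inactive = mean lysis activity below 80%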
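read-out = cell lysis signal | test system = log-phase Cryptococcus neoformans yeast cells | input = cells at 5 × 10^6 per mL | medium = fresh YPD growth medium | signal = luminescent adenylate kinase detection reagent | timing = 4 h at 37 °C static, read 1 h later | dosing = single dose | controls = Clomiphene as positive lysis control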
HIV Env fusion: blocks HIV Env-driven cell-cell fusion. AID 651610. inhibition, % at 12.3 µM. actives 1.1% (n = 360,000). HeLa-JRFL Env/CEM21 cell fusion, luciferase;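 active = mean replicate inhibition score of at least 50 and every replicate individually at or above 50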;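 note: 0% = plate neutral controls and 100% = maraviroc near 300 nM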
Active calls of the source: *; x = no result shown; ! = not active in a repeat; [ ] = another dose, or the depositor's remark. Sampled rows, rich in hits. Any-hit rate of the full collection: about 3.1%.

SMILES	miR-122 sensor	CFTR F508del cor	Ecoli rRNA inh	INS-1E GSIS act	Cneo AK release	HIV Env fusion
O=C(C[C@@H]1C[C@@H]2c3cc(NC(=O)C4CCC4)ccc3O[C@@H]2[C@H](CO)O1)NCc1ccccc1F	-3[16.7 µM]	1	5	-10	2	-6[16.7 µM]
CC1(C)Cc2ccccc2-c2nnc(SCC(=O)N3CCN(c4ccccc4)CC3)n21	-4	x	x	-28	-1	83*
COc1cc(SC)ccc1C(=O)N1CCN(c2ccccc2OC)CC1	9	14*	-3	2	-25	-125
Cc1ccc(S(=O)(=O)Nc2cccc3c2O[C@H](CN(C)C(=O)Nc2ccc(F)cc2)[C@@H](C)CN([C@H](C)CO)C3=O)cc1	45[16.7 µM]	-1	-1	-10	1	-5[16.7 µM]
CC(C)NC(=O)N[C@@H]1CC[C@@H](CCNC(=O)C2CC2)O[C@H]1CO	x	-1	3	4	-6	8[16.7 µM]
O=C(C[C@H]1CC[C@H]2[C@@H](COC[C@H](O)CN2C(=O)Nc2ccc(Cl)c(Cl)c2)O1)NCc1ccc(F)cc1	-13[16.7 µM]	-2	-58	-15	3	x
C[C@@H]1CN([C@H](C)CO)C(=O)c2cc(C3=CCCC3)cnc2O[C@H]1CN(C)S(=O)(=O)c1cn(C)cn1	-14[16.7 µM]	-2	0	14	-3	-21[16.7 µM]
O=C(Nc1ccc(Cl)c(Cl)c1)N[C@H]1CC[C@H](CCn2cc(C3CCCCC3)nn2)O[C@@H]1CO	x	2	-34	-19	3	63*[16.7 µM]
CNC[C@@H]1OCCCC[C@H](C)Oc2ccc(NC(=O)c3ccccc3)cc2C(=O)N([C@@H](C)CO)C[C@@H]1C	12[16.7 µM]	1	1	5	82*	4[16.7 µM]
C[C@@H](NC(=O)C[C@H]1CC[C@@H](NC(=O)Cc2ccccn2)[C@H](CO)O1)c1ccccc1	6[16.7 µM]	-1	-1	16	-1	-3[16.7 µM]
C[C@@H](NC(=O)C[C@@H]1C[C@H]2c3cc(NC(=O)c4ccc5c(c4)OCO5)ccc3O[C@H]2[C@@H](CO)O1)c1ccccc1	2[16.7 µM]	2	-4	-3	x	17[16.7 µM]
C[C@H]1CN([C@@H](C)CO)S(=O)(=O)c2ccc(-c3cncnc3)cc2O[C@@H]1CN(C)Cc1ccncc1	-1[16.7 µM]	3	-2	8	4	-23[16.7 µM]
COc1ccc(OC)c(Nc2cc(C)nc3nc(C)nn23)c1	107*	-1	-4	14	0	-34
Cc1cc(C(=O)Nc2cccc3c2O[C@H](CN(C)Cc2ccc(Oc4ccccc4)cc2)[C@@H](C)CN([C@@H](C)CO)C3=O)n(C)n1	-1[16.7 µM]	3	-3	-16	-11	15[16.7 µM]
COc1ccc(C)cc1-n1c(=O)c2ccccc2c2ccccc2c1=O	x	0	-26*	-10	x	0
C[C@@H]1CN([C@@H](C)CO)C(=O)c2cccc(NC(=O)NC3CCCCC3)c2O[C@@H]1CN(C)Cc1ccc2c(c1)OCO2	0[16.7 µM]	0	1	4	x	12[16.7 µM]
COc1ccc(-c2ccc(-c3noc(-c4ccco4)n3)c(OC)n2)cc1	-2	x	x	55*	-4	-72
NC(=O)C1CCN(C(=O)c2cc3ccccc3cc2O)CC1	x	-2	8	11	0	63*
O=C(C[C@@H]1C=C[C@@H](NC(=O)Nc2ccc3c(c2)OCO3)[C@@H](CO)O1)NCc1ccc(F)cc1	x	3	2	-7	6	-4[16.7 µM]
O=C(N/N=C/c1ccc([N+](=O)[O-])s1)c1cccc(Br)c1	2	x	x	x	-1	66*
Cc1cccc(-c2ccc([C@H]3[C@H]4CN(C(=O)c5ccc6c(c5)OCO6)CCCCN4[C@H]3CO)cc2)c1	35[16.7 µM]	0	-3	-13	-3	x
C[C@H](NC(=O)[C@H]1N[C@H]2c3ccc(-c4cncnc4)c(=O)n3C[C@H]2[C@@H]1CO)c1ccccc1	4[16.7 µM]	-4	1	21	-2	x
O=C(C[C@H]1C[C@H]2c3cc(NC(=O)C4CCOCC4)ccc3O[C@H]2[C@@H](CO)O1)NCc1cccnc1	-3[16.7 µM]	-1	0	-5	6	5[16.7 µM]
COc1nc(-c2ccccc2)cc(-c2ccc3c(c2)OCO3)c1C#N	x	17*	10	-5	x	-5
NC(=O)C1CCN(c2nc(-c3ccccc3)nc3ccccc23)CC1	-4	x	x	58*	2	-12
SMILES	miR-122 sensor	CFTR F508del cor	Ecoli rRNA inh	INS-1E GSIS act	Cneo AK release	HIV Env fusion
C[C@@H]1CN([C@H](C)CO)C(=O)c2cc(NC(=O)Cc3ccccc3)ccc2O[C@H]1CN(C)C(=O)Nc1ccc(F)cc1	7[16.7 µM]	1	2	5	56	x
O=C(c1ccccc1)N(C(=O)c1ccccc1)N1CCCC1	x	1	-6	45*	3	x
O=C1/C(=C/c2ccc(O)cc2)SC(=S)N1CC1CCCO1 (centres undefined)	x	0	-24*	x	x	-7
O=S(=O)(N1CCCCC1)N1CCN(CC(O)COc2ccc3cc(Br)ccc3c2)CC1 (centres undefined)	-22	x	x	-12	1	63*
Cc1ccc(S(=O)(=O)N2CCC3(CC2)CC(=O)c2ccccc2O3)cc1	-3	0	-20	-6	0	-4
O=[N+]([O-])c1cccc(-c2nc3ccccc3s/c2=N/O)c1	6	-1	2	82*	-1	-16
CC(C)[C@H](C)NC(=O)N(C)C[C@H]1OCc2ccccc2-c2c(n(C)c3ccccc23)C(=O)N([C@H](C)CO)C[C@H]1C	x	1	1	25	-2	x
CCOC(=O)c1c(N)c(C#N)c2n1CCCC2	-10	x	x	71*	-1	x
C[C@H]1CN([C@@H](C)CO)C(=O)c2cccc(NC(=O)C3CC3)c2O[C@H]1CN(C)CC1CC1	0[16.7 µM]	0	6	13	-1	x
Cc1cccc(-n2cc(CNCCN3CCOC3=O)c(-c3cccc(F)c3)n2)c1	-2	1	-7	-14	3	11
CCn1c(SCC(=O)N/N=C/c2ccc(O)c(OC)c2)nc2ccccc21	x	8.3*	21	5	x	5
COc1ccc(NC(=O)Nc2ccc3c(c2)C(=O)N([C@@H](C)CO)C[C@H](C)[C@@H](CN(C)S(=O)(=O)c2c(C)noc2C)OCCCC[C@H](C)O3)cc1	-5[16.7 µM]	2	-2	-9	56	68*[16.7 µM]
Cn1c(N)c(C(=O)COC(=O)CSc2ccccc2)c(=O)n(C)c1=O	x	0	-18*	-4	x	1
CCC(=O)N1CC(=O)N2[C@H](C1)[C@H](c1ccc(C3=CCCCC3)cc1)[C@@H]2CO	x	x	-1	7	x	x
Cc1ccc(COc2ccc(/C=N/O)cc2)cc1	x	x	-16*	29	x	-10

Source: PubChem
